Data published in ChEMBL document CHEMBL4007420, “Structural Optimization and Pharmacological Evaluation of Inhibitors Targeting Dual-Specificity Tyrosine Phosphorylation-Regulated Kinases (DYRK) and CDC-like kinases (CLK) in Glioblastoma” (J Med Chem, 2017).
Activity calls are given as the source filed them. The calls are words filed in the database; no cut-off is given here.

Experiments:
[1] = biological target: T1, Dual specificity tyrosine-phosphorylation-regulated kinase 4 (Homo sapiens, UniProt Q9NR20); test: Inhibition of full-length recombinant human GST-tagged DYRK4 expressed in baculovirus infected insect cells using DYRKtide as substrate after 5 mins in presence of [gamma-33P]ATP by liquid scintillation counting
T1 sequence (Q9NR20 whole entry): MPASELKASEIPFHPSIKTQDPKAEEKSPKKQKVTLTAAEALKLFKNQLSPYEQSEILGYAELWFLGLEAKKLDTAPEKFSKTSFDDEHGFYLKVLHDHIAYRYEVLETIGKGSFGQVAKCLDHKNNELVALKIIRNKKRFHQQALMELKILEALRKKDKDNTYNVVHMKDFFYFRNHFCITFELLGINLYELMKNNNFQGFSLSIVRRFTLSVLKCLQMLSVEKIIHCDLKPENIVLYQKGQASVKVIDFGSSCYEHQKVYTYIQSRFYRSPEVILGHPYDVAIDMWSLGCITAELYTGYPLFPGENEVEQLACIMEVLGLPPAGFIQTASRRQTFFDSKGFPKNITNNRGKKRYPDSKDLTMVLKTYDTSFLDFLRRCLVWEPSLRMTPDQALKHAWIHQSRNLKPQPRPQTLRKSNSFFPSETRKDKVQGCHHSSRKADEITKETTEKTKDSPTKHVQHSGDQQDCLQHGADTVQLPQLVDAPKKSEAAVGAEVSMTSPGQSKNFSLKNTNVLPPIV

[2] = biological target: T2, Dual specificity tyrosine-phosphorylation-regulated kinase 3 (Homo sapiens, UniProt O43781); test: Inhibition of full-length recombinant human GST-tagged DYRK3 expressed in Escherichia coli using woodtide as substrate after 30 mins in presence of [gamma-33P]ATP
T2 sequence (O43781 whole entry): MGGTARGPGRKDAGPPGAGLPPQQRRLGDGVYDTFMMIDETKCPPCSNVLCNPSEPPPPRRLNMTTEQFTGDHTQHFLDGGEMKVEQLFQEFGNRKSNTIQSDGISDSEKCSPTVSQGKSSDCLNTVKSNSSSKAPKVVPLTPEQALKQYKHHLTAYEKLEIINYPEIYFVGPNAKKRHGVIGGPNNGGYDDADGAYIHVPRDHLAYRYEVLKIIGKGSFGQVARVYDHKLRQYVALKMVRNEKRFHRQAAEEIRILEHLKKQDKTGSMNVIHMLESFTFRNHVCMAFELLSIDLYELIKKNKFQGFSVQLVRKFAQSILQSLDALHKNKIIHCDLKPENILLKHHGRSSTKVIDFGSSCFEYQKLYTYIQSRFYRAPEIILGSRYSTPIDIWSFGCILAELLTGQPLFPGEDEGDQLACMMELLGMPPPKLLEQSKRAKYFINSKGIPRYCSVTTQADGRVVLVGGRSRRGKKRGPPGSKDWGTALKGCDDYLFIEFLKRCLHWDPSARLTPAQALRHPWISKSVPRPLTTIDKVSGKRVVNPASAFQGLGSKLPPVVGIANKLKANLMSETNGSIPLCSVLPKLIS

[3] = biological target: Dual specificity tyrosine-phosphorylation-regulated kinase 1A (Homo sapiens, UniProt Q13627); test: Inhibition of DYRK1A (unknown origin) using woodtide as substrate after 10 mins in presence of [gamma-33P]ATP by microbeta scintillation counting
A 172 [4] = test: Antimigratory activity in human A172 cells assessed as velocity of migration at 10 uM measured up to 20 hrs by wound scratch assay (reference value: 2650 to 3123 micrometer/hr); assay type: functional
In short: (§1)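 Wound-healing migration assay: cell movement across the wound is measured as velocity (µm/h). Compounds were tested at 0, 1.0, 5.0 and 10.0 µM. Values are mean ± SEM of 3 independent experiments.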

[5] = Antimigratory activity in patient-derived RN1 cells assessed as velocity of migration at 10 uM measured up to 20 hrs by wound scratch assay (reference value: 937 to 1174 micrometer/hr); assay type: functional, Homo sapiens; in short: as §1
[6] = Cytotoxicity against patient-derived WK1 cells assessed as reduction in cell viability after 5 days by Alamar blue assay; assay type: functional, cell-based; conditions: Homo sapiens, WK1, 120 h
In short: (§2)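 The patient-derived glioblastoma lines were grown as stem cells under defined conditions to keep the phenotype and genotype of the resected tumours. Viability after treatment was read with Alamar blue.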

A 172 [7] = test: Antiinvasive activity in human A172 cells assessed as velocity of invasion at 5 uM measured up to 20 hrs by matrigel assay (reference value: 2659 to 3047 micrometer/hr); assay type: functional
[8] = Cytotoxicity against patient-derived RN1 cells assessed as reduction in cell viability after 3 days by Alamar blue assay; assay type: functional, cell-based; conditions: Homo sapiens, RN1, 72 h; in short: as §2
U-251 [9] = test: Antimigratory activity in human U251 cells assessed as velocity of migration at 1 uM measured up to 20 hrs by wound scratch assay (reference value: 2159 to 2653 micrometer/hr); assay type: functional; in short: as §1
U-251 [10] = test: Antimigratory activity in human U251 cells assessed as velocity of migration at 10 uM measured up to 20 hrs by wound scratch assay (reference value: 2159 to 2653 micrometer/hr); assay type: functional; in short: as §1
[11] = Antimigratory activity in patient-derived RN1 cells assessed as velocity of migration at 5 uM measured up to 20 hrs by wound scratch assay (reference value: 937 to 1174 micrometer/hr); assay type: functional, Homo sapiens; in short: as §1
[12] = biological target: Dual specificity protein kinase CLK1 (Homo sapiens, UniProt P49759); test: Inhibition of CLK1 (unknown origin) using KKGRSRSRSRSRSR as substrate after 40 mins in presence of [gamma-33P]ATP by microbeta scintillation counting
Sequence of Dual specificity protein kinase CLK1 (P49759 whole entry): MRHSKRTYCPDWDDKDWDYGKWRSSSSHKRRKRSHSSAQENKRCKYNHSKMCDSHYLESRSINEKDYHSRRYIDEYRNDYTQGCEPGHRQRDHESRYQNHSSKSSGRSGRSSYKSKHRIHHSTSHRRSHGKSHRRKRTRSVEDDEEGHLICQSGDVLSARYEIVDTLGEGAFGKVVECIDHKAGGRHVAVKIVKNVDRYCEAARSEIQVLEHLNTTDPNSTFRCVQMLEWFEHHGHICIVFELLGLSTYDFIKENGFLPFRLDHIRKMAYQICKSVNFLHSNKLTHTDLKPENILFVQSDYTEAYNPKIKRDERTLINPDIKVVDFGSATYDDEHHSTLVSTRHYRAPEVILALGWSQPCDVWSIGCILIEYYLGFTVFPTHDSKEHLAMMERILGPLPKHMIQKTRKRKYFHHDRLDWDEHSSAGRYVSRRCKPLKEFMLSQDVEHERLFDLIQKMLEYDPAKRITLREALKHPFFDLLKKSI
In short: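 CLK1 was assayed with RS peptide substrate at 100 µM ATP.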

U-251 [13] = test: Cytotoxicity against human U251 cells assessed as reduction in cell viability after 3 days by Alamar blue assay; assay type: functional, cell-based; conditions: U-251, 72 h
[14] = Cytotoxicity against patient-derived JK2 cells assessed as reduction in cell viability after 3 days by Alamar blue assay; assay type: functional, cell-based; conditions: Homo sapiens, JK2, 72 h; in short: as §2
A 172 [15] = test: Antimigratory activity in human A172 cells assessed as velocity of migration at 1 uM measured up to 20 hrs by wound scratch assay (reference value: 2650 to 3123 micrometer/hr); assay type: functional; in short: as §1
[16] = biological target: Dual specificity tyrosine-phosphorylation-regulated kinase 1B (Homo sapiens, UniProt Q9Y463); test: Inhibition of DYRK1B (unknown origin) using woodtide as substrate after 40 mins in presence of [gamma-33P]ATP by microbeta scintillation counting
Sequence of Dual specificity tyrosine-phosphorylation-regulated kinase 1B (Q9Y463 whole entry): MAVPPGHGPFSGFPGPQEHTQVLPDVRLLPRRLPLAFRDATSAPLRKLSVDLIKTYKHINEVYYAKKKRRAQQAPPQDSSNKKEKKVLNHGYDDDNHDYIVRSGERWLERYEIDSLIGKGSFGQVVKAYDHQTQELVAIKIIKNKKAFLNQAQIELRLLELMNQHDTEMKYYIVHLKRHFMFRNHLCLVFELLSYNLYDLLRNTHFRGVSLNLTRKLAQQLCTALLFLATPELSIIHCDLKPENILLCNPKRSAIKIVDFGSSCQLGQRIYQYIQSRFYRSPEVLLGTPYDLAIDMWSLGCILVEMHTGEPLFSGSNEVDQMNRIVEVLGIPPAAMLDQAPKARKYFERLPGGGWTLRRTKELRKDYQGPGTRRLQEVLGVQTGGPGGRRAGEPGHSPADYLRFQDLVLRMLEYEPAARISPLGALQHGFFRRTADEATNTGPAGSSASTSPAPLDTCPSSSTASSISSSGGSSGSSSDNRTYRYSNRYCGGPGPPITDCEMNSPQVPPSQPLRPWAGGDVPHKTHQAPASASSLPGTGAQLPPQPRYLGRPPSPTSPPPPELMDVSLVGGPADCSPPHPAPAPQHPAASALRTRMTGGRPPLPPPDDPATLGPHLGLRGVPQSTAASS

A 172 [17] = test: Cytotoxicity against human A172 cells assessed as reduction in cell viability after 3 days by Alamar blue assay; assay type: functional, cell-based; conditions: A 172, 72 h
U-251 [18] = test: Antiinvasive activity in human U251 cells assessed as velocity of invasion at 1 uM measured up to 20 hrs by matrigel assay (reference value: 1151 to 1710 micrometer/hr); assay type: functional
A 172 [19] = test: Antimigratory activity in human A172 cells assessed as velocity of migration at 5 uM measured up to 20 hrs by wound scratch assay (reference value: 2650 to 3123 micrometer/hr); assay type: functional; in short: as §1
A 172 [20] = test: Antiinvasive activity in human A172 cells assessed as velocity of invasion at 10 uM measured up to 20 hrs by matrigel assay (reference value: 2659 to 3047 micrometer/hr); assay type: functional
Homo sapiens = organism: Homo sapiens; test: Inhibition of tubulin (unknown origin) polymerization
RN1 = test: (§3) Anticlonogenic activity against patient-derived RN1 cells after 10 to 12 days by toluidine blue staining based assay; assay type: functional, cell-based; conditions: Homo sapiens
In short: (§4)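 Cells were exposed to compound for 10 days, then colonies were fixed, stained with Toluidine Blue and counted. […] Values are mean ± SEM of 3 independent experiments, each in duplicate, with one-way ANOVA and Dunnett's test against vehicle.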

[21] = as §3; assay type: functional, cell-based, Homo sapiens; in short: as §4
A 172 [22] = test: Antiinvasive activity in human A172 cells assessed as velocity of invasion at 1 uM measured up to 20 hrs by matrigel assay (reference value: 2659 to 3047 micrometer/hr); assay type: functional
[23] = biological target: T3, Dual specificity tyrosine-phosphorylation-regulated kinase 2 (Homo sapiens, UniProt Q92630); test: Inhibition of DYRK2 (unknown origin) using woodtide as substrate after 40 mins in presence of [gamma-33P]ATP by microbeta scintillation counting
T3 sequence (Q92630 whole entry): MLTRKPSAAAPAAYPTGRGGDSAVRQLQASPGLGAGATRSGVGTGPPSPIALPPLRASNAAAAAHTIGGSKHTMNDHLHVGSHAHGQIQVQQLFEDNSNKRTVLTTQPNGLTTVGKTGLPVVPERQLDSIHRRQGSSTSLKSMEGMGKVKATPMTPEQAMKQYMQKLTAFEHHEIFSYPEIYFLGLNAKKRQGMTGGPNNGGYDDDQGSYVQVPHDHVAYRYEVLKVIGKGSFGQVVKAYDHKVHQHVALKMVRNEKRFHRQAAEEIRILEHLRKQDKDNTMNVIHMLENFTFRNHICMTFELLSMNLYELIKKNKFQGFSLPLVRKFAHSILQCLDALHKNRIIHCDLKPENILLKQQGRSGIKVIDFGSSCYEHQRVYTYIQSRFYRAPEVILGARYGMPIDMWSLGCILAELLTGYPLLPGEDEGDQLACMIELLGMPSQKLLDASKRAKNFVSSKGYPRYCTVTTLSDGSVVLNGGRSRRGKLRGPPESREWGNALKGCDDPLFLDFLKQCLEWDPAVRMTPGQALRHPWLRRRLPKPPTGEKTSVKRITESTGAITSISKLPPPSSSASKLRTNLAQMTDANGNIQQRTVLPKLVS

U-251 [24] = test: Antiinvasive activity in human U251 cells assessed as velocity of invasion at 10 uM measured up to 20 hrs by matrigel assay (reference value: 1151 to 1710 micrometer/hr); assay type: functional
U-251 [25] = test: Antimigratory activity in human U251 cells assessed as velocity of migration at 5 uM measured up to 20 hrs by wound scratch assay (reference value: 2159 to 2653 micrometer/hr); assay type: functional; in short: as §1
[26] = Cytotoxicity against patient-derived SJH1 cells assessed as reduction in cell viability after 3 days by Alamar blue assay; assay type: functional, cell-based; conditions: Homo sapiens, SJH1, 72 h; in short: as §2
[27] = Antimigratory activity in patient-derived RN1 cells assessed as velocity of migration at 1 uM measured up to 20 hrs by wound scratch assay (reference value: 937 to 1174 micrometer/hr); assay type: functional, Homo sapiens; in short: as §1
U-251 [28] = test: Antiinvasive activity in human U251 cells assessed as velocity of invasion at 5 uM measured up to 20 hrs by matrigel assay (reference value: 1151 to 1710 micrometer/hr); assay type: functional

Work on `COc1ccc2c(c1)[nH]c1c(C)nccc12` [HARMINE] yielded an IC50 [1] of 80 µM and an IC50 [2] of 0.41 µM.
`CC(=O)Nc1ccc(-c2cnc3[nH]cc(-c4ccc(O)cc4)c3c2)cc1` showed an IC50 [3] of 0.0066 µM, an Activity (A 172 [4]) of 651 um/hr and an Activity [5] of 196 um/hr. The EC50 [6] was 0.9 µM, the Activity (A 172 [7]) was 2027 um/hr and the EC50 [8] was 2.1 µM. It also gave an Activity (U-251 [9]) of 1125 um/hr, an Activity (U-251 [10]) of 111 um/hr and an Activity [11] of 210 um/hr. For the same compound, the IC50 [12] was 0.035 µM, the EC50 (U-251 [13]) was 1.6 to 4.6 µM and the EC50 [14] was 8.6 µM. The Activity (A 172 [15]) was 2891 um/hr, the IC50 [16] was 0.038 µM and the EC50 (A 172 [17]) was 1.6 to 4.6 µM. It also gave an Activity (U-251 [18]) of 736 um/hr, an Activity (A 172 [19]) of 2296 um/hr and an Activity (A 172 [20]) of 1718 um/hr. For the same compound, the inhibition (Homo sapiens) was “inactive”, the Activity (RN1) was “Dose-dependent effect” and the EC50 [21] was 2.1 µM. The Activity (A 172 [22]) was 2731 um/hr, the IC50 [23] was 0.536 µM and the Activity (U-251 [24]) was -118 um/hr. For the same compound, the Activity (U-251 [25]) was 173 um/hr, the EC50 [26] was 5.1 µM and the Activity [27] was 332 um/hr. It also gave an Activity (U-251 [28]) of 34 um/hr.
